What all share (assay type): functional, Artery
The test system of assay [1] is Rattus norvegicus. Description: Hypotensive activity in normotensive Wistar rat assessed as reduction of diastolic blood pressure at 0.31 mg/kg, iv after 10 mins. The gist of the method: (§1)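 Male normotensive Wistar rats were anaesthetised with thiopental 75 mg/kg ip. The right carotid artery was cannulated with heparinised saline for pressure recording. After 5 min of stabilisation, compound was injected into the tail vein at 1 mL/kg. Systolic and diastolic pressure were followed up to 60 min. Data are means ± SEM of 5–6 rats, analysed by one-way ANOVA.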

In assay [2] the test system is Rattus norvegicus. Description: Hypotensive activity in normotensive Wistar rat assessed as reduction of diastolic blood pressure at 0.625 mg/kg, iv after 60 mins. In a few lines:
as §1

Assay [3] deals with Rattus norvegicus. Description: Hypotensive activity in normotensive Wistar rat assessed as reduction of systolic blood pressure at 0.625 mg/kg, iv after 30 mins. The gist of the method:
(§2)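 Male normotensive Wistar rats (170–350 g) anaesthetised with thiopental 75 mg/kg ip; right carotid artery cannulated with heparinised saline-filled polyethylene tubing for pressure recording. After a 5 min stabilisation, compound given into the caudal vein at 1 mL/kg. Systolic pressure is recorded at 0, 5, 10, 20, 30 and 60 min, and the data are reported as mean ± SEM of five to six animals, with one-way ANOVA.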

In assay [4] the test system is Rattus norvegicus. Description: Hypotensive activity in normotensive Wistar rat assessed as reduction of systolic blood pressure at 0.16 mg/kg, iv after 10 mins. In a few lines: as §1
Assay [5] concerns Rattus norvegicus. Description: Hypotensive activity in normotensive Wistar rat assessed as reduction of diastolic blood pressure at 0.625 mg/kg, iv after 5 mins. The gist of the method:
as §1

For assay [6], the system named is Rattus norvegicus. Description: Hypotensive activity in normotensive Wistar rat assessed as reduction of systolic blood pressure at 0.625 mg/kg, iv after 20 mins. In a few lines:
as §2

Assay [7] concerns Rattus norvegicus. Description: Hypotensive activity in normotensive Wistar rat assessed as reduction of systolic blood pressure at 0.31 mg/kg, iv after 30 mins. In a few lines: as §2
In assay [8] the test system is Rattus norvegicus. Description: Hypotensive activity in normotensive Wistar rat assessed as reduction of diastolic blood pressure at 0.31 mg/kg, iv after 60 mins. In a few lines: as §1
In assay [9] the test system is Rattus norvegicus. Description: Hypotensive activity in normotensive Wistar rat assessed as reduction of diastolic blood pressure at 0.625 mg/kg, iv after 20 mins. The gist of the method: as §1
The test system of assay [10] is Rattus norvegicus. Description: Hypotensive activity in normotensive Wistar rat assessed as reduction of systolic blood pressure at 0.16 mg/kg, iv after 5 mins. In a few lines: as §2
In assay [11] the test system is Rattus norvegicus. Description: Hypotensive activity in normotensive Wistar rat assessed as reduction of systolic blood pressure at 0.625 mg/kg, iv after 10 mins. In a few lines: as §2
Assay [12] relates to Rattus norvegicus. Description: Hypotensive activity in normotensive Wistar rat assessed as reduction of diastolic blood pressure at 0.16 mg/kg, iv after 30 mins. The gist of the method: as §1
Assay [13] has as its system Rattus norvegicus. Description: Hypotensive activity in normotensive Wistar rat assessed as reduction of systolic blood pressure at 0.31 mg/kg, iv after 5 mins. In a few lines:
as §2

For assay [14], the system named is Rattus norvegicus. Description: Hypotensive activity in normotensive Wistar rat assessed as reduction of systolic blood pressure at 0.31 mg/kg, iv after 10 mins. The gist of the method:
as §2

Assay [15] has as its system Rattus norvegicus. Description: Hypotensive activity in normotensive Wistar rat assessed as reduction of systolic blood pressure at 0.625 mg/kg, iv after 60 mins. In a few lines:
as §2

The subject of assay [16] is Rattus norvegicus. Description: Hypotensive activity in normotensive Wistar rat assessed as reduction of diastolic blood pressure at 0.625 mg/kg, iv after 30 mins. The gist of the method:
as §1

The test system of assay [17] is Rattus norvegicus. Description: Hypotensive activity in normotensive Wistar rat assessed as reduction of systolic blood pressure at 0.16 mg/kg, iv after 30 mins. In a few lines: as §2
Assay [18] concerns Rattus norvegicus. Description: Hypotensive activity in normotensive Wistar rat assessed as reduction of diastolic blood pressure at 0.31 mg/kg, iv after 20 mins. The gist of the method: as §1
Assay [19] has as its system Rattus norvegicus. Description: Hypotensive activity in normotensive Wistar rat assessed as reduction of systolic blood pressure at 0.31 mg/kg, iv after 20 mins. In a few lines: as §2
The subject of assay [20] is Rattus norvegicus. Description: Hypotensive activity in normotensive Wistar rat assessed as reduction of diastolic blood pressure at 1.25 mg/kg, iv after 60 mins. In a few lines: as §1
The test system of assay [21] is Rattus norvegicus. Description: Hypotensive activity in normotensive Wistar rat assessed as reduction of systolic blood pressure at 1.25 mg/kg, iv after 20 mins. In a few lines:
as §2

Assay [22] concerns Rattus norvegicus. Description: Hypotensive activity in normotensive Wistar rat assessed as reduction of systolic blood pressure at 1.25 mg/kg, iv after 30 mins. In a few lines: as §2
The test system of assay [23] is Rattus norvegicus. Description: Hypotensive activity in normotensive Wistar rat assessed as reduction of diastolic blood pressure at 1.25 mg/kg, iv after 10 mins. In a few lines: as §1
Assay [24] deals with Rattus norvegicus. Description: Hypotensive activity in normotensive Wistar rat assessed as reduction of diastolic blood pressure at 1.25 mg/kg, iv after 5 mins. In a few lines:
as §1

The test system of assay [25] is Rattus norvegicus. Description: Hypotensive activity in normotensive Wistar rat assessed as reduction of systolic blood pressure at 1.25 mg/kg, iv after 5 mins. The gist of the method:
as §2

Among the data in ChEMBL document CHEMBL2311390, “Synthesis and preliminary evaluation of pharmacological properties of some piperazine derivatives of xanthone” (Bioorg Med Chem, 2013) are Activity values, retold here.

The structures appear in SMILES notation.

On to `COc1ccccc1N1CCN(CCCOc2cccc3c(=O)c4ccccc4oc23)CC1.Cl`, for which the Activity in [1] is given as 107.7 mmHg; in assay [2] it was 112 mmHg; in [3] it was 129.5 mmHg; in assay [4], 114 mmHg; in [5] it was 101 mmHg; in [6], 129.5 mmHg. Also, the Activity in [7] worked out at 119.5 mmHg; in assay [8], 97.2 mmHg; in [9], 110.5 mmHg; in [10] it was 109.6 mmHg; in [11], 125.5 mmHg; in assay [12], 100 mmHg. In addition, the Activity in [13] is listed as 122 mmHg; in [14], 122.8 mmHg; in assay [15] it was 129.5 mmHg; in [16], 111.7 mmHg; in assay [17] it was 111.4 mmHg; in [18] it was 105.7 mmHg. In addition, the Activity in assay [19] worked out at 121 mmHg.
`COc1ccccc1N1CCN(CC(COc2cccc3c(=O)c4ccccc4oc23)OC(C)=O)CC1.Cl` (racemic): the Activity is recorded as 92 mmHg in assay [2]; 120.6 mmHg in [3]; 89.6 mmHg in [20]; 95.6 mmHg in [5]; 122.2 mmHg in [6]; 117 mmHg in assay [21]. The Activity in assay [9] is 95.4 mmHg; in assay [22] it was 117.6 mmHg; in assay [23], 93.6 mmHg; in [11], 123.8 mmHg; in assay [24], 92.8 mmHg; in [25] it was 119 mmHg. In addition, the Activity came out at 123.2 mmHg in assay [15] and 93.2 mmHg in assay [16].
On to `COc1ccccc1N1CCN(CC(O)COc2cccc3c(=O)c4ccccc4oc23)CC1.Cl` (racemic), for which the Activity in assay [1] is 103 mmHg; in [4], 124.8 mmHg; in assay [7], 118.6 mmHg; in assay [8] it was 98.4 mmHg; in [10] it was 124 mmHg; in assay [12], 101.8 mmHg. Besides, the Activity in [13] is recorded as 122.8 mmHg; in assay [14], 121.8 mmHg; in assay [17], 115.7 mmHg; in assay [18] it was 102 mmHg; in [19] it was 120.6 mmHg.
